# Measurements: PubChem BioAssay
# The source made the active and inactive calls.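 Rule for the calls: active = current rise at least 3 SD above the untreated control mean in each of two repeat wells; inactive = the rest.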
# Molecular target: Potassium voltage-gated channel subfamily KQT member 1 (Homo sapiens) (UniProt P51787)
# Experiment: KCNQ1 activators by electrophysiology – IonWorks patch clamp, KCNQ1-CHO cells, orthogonal assay for KCNQ1 potentiator project, confirmation (AID 493184)
# Conditions: automated patch clamp current, at 10 µM
# Procedure, shortened: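 Test system: KCNQ1-expressing CHO cells. Medium: pH 7.4 external bath. Probe or stimulus: voltage step from -90 mV holding to +40 mV, 2,000 ms. Compound: 10 µM final, single point. Detection: automated perforated-patch electrophysiology. Read-out: percent current increase versus pre-compound level. Repeats: two replicates.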
# Potassium voltage-gated channel subfamily KQT member 1 (Homo sapiens), sequence (P51787 whole entry, looked up): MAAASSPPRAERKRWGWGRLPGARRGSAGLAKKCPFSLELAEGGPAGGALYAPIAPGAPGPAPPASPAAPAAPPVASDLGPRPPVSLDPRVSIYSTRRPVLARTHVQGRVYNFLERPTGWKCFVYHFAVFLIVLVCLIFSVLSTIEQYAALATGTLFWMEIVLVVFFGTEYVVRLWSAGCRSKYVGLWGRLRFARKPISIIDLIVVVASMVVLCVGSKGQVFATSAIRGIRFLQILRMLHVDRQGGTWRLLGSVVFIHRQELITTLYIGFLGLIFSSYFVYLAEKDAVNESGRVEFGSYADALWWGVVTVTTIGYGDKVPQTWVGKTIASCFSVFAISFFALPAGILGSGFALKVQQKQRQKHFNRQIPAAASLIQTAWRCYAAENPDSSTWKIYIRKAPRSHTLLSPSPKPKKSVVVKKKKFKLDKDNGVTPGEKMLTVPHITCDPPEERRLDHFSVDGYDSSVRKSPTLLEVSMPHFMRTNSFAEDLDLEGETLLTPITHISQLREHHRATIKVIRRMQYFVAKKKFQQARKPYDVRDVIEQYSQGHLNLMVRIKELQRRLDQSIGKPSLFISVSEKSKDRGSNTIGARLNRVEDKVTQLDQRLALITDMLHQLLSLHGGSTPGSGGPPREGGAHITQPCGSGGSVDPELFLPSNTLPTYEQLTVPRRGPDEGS
row,SMILES,outcome
1,Fc1ccc2nc(Nc3nc4c(F)cc(F)cc4s3)sc2c1,inactive
2,N#Cc1ccccc1Oc1ccccc1C=O,inactive
3,O=C(NC(=S)Nc1ccccc1Cl)c1cncc(Br)c1,inactive
4,COc1cccc(/C=N/Nc2snc(SC)c2C#N)c1O,inactive
5,Cc1c(/C=N\NC(=O)c2ccc(F)cc2)cnn1C,inactive
6,CSc1ccc(/C=N/n2c(Cc3ccc(Br)cc3)n[nH]c2=S)cc1,inactive
7,O=C1CC(c2cccs2)Cc2nc(NC(=O)C3CC3)ncc21 (stereo not given),inactive
8,CCCn1c(N)c(C(=O)CSc2nc(C)nc3sc(C)c(C)c23)c(=O)[nH]c1=O,inactive
9,COc1cccc(C(=O)NNC(=O)C(=O)Nc2ccc(C)c(Cl)c2)c1,inactive
10,Cc1ccc(/C(O)=C/C(=O)C(=O)NC23CC4CC(CC(C4)C2)C3)cc1,inactive
11,CN1C(=O)C2(Oc3ccccc3C3CC(c4ccccc4)=NN32)c2ccccc21 (stereo not given),inactive
12,N#C/C=C1/NC(=O)c2ccccc2S1,inactive
13,CCC1=NN(C(=O)c2ccc(Br)cc2)C(O)(c2ccccc2)C1 (stereo not given),inactive
14,Fc1cccc2sc(Nc3nnc(-c4ccco4)o3)nc12,inactive
15,COc1ccc(CNC(=O)CNC(C)c2ccc(F)cc2)cc1 (stereo not given),inactive
16,Cc1ccc2nc(C)cc(N/N=C/c3cccnc3)c2c1,inactive
17,O=C(Nc1nc(=O)c2ccccc2s1)c1ccc(F)cc1,inactive
18,CCCc1c(C)[nH]c2ccc(NC(C)=O)cc2c1=O,inactive
19,Cn1c(=NC(=O)c2ccco2)sc2cccc(F)c21,inactive
20,COc1ccccc1CNC(=O)COC(=O)c1nccnc1N,inactive
